Laboratory results published in paper PMC4232461 (Nature chemical biology, 2014).
Where a SMILES comes first, the peptide text is derived from it. The star is where a group is joined. Cbz = O=C(OCc1ccccc1)*

target: Her3 (Homo sapiens, UniProt P21860); assay: Western blot of Her3 level in PC9 GR4 cells; assay type: cell-based; details: combination with TX2-121-1 (0.5 μM), 116-9e 1.0 μM, 17-AAG 0.1 μM
How it was run: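 Serum-starved PC9 GR4 cells were treated with test compounds, then stimulated for 30 min with 100 ng/ml NRG. Cells were lysed in Tris/NaCl/EDTA/1% NP-40 buffer with phosphatase and protease inhibitors, and protein was normalised by BCA. Lysates were resolved on 4–12% SDS-PAGE and PVDF blots were probed for p-Her3, Her3, p-Akt (Ser473), Akt, p-Erk1/2 (Thr202/Tyr204) and Erk1/2.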

Her3, sequence (P21860 20-1342): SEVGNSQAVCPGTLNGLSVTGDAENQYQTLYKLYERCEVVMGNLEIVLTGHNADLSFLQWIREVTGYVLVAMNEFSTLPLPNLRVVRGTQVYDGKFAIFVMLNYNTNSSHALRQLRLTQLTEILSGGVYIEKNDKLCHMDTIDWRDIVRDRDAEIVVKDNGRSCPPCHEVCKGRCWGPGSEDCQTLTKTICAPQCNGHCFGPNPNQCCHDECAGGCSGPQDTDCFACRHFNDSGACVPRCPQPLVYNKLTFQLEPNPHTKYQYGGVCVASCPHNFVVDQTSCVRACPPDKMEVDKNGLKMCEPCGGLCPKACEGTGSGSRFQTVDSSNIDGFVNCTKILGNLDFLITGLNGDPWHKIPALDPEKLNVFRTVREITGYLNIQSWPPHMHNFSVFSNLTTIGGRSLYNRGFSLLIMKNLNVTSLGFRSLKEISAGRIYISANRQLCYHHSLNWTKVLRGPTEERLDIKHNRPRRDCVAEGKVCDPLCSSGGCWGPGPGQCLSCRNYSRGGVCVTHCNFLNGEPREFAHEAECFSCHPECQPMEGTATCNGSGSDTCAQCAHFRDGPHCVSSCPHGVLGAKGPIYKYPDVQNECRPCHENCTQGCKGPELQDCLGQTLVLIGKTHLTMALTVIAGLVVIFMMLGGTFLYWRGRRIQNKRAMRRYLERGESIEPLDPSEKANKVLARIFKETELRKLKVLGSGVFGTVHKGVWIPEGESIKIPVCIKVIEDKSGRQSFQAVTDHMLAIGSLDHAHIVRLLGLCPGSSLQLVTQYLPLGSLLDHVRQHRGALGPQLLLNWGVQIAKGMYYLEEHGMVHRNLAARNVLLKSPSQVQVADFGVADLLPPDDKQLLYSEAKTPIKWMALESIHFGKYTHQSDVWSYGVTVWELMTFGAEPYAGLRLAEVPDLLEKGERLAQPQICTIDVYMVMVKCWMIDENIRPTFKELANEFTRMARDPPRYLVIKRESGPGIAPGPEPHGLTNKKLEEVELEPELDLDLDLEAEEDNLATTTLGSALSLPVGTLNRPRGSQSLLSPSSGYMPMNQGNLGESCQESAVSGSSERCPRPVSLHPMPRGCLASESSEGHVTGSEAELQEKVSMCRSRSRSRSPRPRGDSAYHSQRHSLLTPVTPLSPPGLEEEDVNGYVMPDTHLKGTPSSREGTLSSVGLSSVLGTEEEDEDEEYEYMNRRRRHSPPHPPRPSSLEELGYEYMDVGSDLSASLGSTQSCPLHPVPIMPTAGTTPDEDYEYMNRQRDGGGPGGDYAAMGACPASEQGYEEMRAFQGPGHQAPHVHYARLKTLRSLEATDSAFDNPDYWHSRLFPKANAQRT

Row | Structure (SMILES) | effect on TX2-121-1 induced Her3 degradation
1 | CC1=C(C(=O)OCc2ccccc2)C(c2ccc(-c3ccccc3)cc2)NC(=O)N1CCCCCC(=O)O (stereo not drawn) [116-9e, 4-[1,1′-biphenyl]-4-yl-3,4-dihydro-6-methyl-2-oxo-5-[(phenylmethoxy)carbonyl]-1(2H)-pyrimidinehexanoic acid] | enhanced degradation of Her3
2 | C=CCNC1=C2C[C@@H](C)C[C@H](OC)[C@H](O)[C@@H](C)/C=C(\C)[C@H](OC(N)=O)[C@@H](OC)/C=C\C=C(/C)C(=O)NC(=CC1=O)C2=O [17-AAG, 17-N-allylamino-17-demethoxygeldanamycin] | enhanced degradation of Her3
3 | CC(C)C[C@@H](C=O)NC(=O)[C@H](CC(C)C)NC(=O)[C@H](CC(C)C)NC(=O)OCc1ccccc1 [MG132] (Cbz-Leu-Leu-Leu-aldehyde) | diminished
